From PMC9540525 (Cancer, 2022)

Tests used:
[1] = test system: advanced or unresectable solid tumors, including NENs and R/R NHL; test: Phase 1 study CC-90011-ST-001: efficacy; assay type: in vivo, human
How it was run: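 Phase 1 open-label multicenter study; adults with advanced NENs or R/R NHL. Test compound given orally once weekly in 28-day cycles (expansion: 60 mg); reductions and interruptions of up to 4 weeks allowed. Investigator-assessed response: RECIST 1.1 (solid tumors), IWG (NHL), PCWG3 (neuroendocrine prostate); FDG PET or PET/CT confirmed CR in FDG-avid tumors. Two-sided 95% Clopper–Pearson CIs; Kaplan–Meier medians.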

[2] = Phase 1 study: plasma pharmacokinetics, noncompartmental analysis; assay type: in vivo, human
[3] = test system: MMD gene expression in peripheral blood; test: Phase 1 study: MMD gene expression in peripheral blood; assay type: in vivo, human; conditions: dose expansion, 60 mg once per week
[4] = test system: progastrin‐releasing peptide [pro‐GRP]; test: Phase 1 study: serum progastrin-releasing peptide; assay type: in vivo, human; conditions: dose expansion, NENs
[5] = Phase 1 study: treatment duration, modification, exposure and disposition; assay type: in vivo, human; conditions: dose expansion, NEN cohort, n=16
[6] = dose escalation, cited from earlier work
[7] = test system: solid tumor cell lines, including small cell lung cancer, and acute myeloid leukemia cell lines; conditions: solid tumor cell lines incl. SCLC, and AML cell lines; cited from earlier work

COc1ccc(-c2c(-c3ccc(C#N)c(F)c3)nc(N3CCC(N)CC3)n(C)c2=O)cc1F [CC‐90011]
Best overall response: CR ([1]; dose escalation, n = 50): 1 (2.0) no. (%) | Best overall response: NE ([1]; dose escalation, n = 50): 4 (8.0) no. (%) | Best overall response: PD ([1]; dose escalation, n = 50): 22 (44.0) no. (%) | Best overall response: PR ([1]; dose escalation, n = 50): 1 (2.0) no. (%) | Best overall response: SD ([1]; dose escalation, n = 50): 22 (44.0) no. (%) | Best overall response: SD ≥4 months ([1]; dose escalation, n = 50): 8 (16.0) no. (%) | CBR [95% CI] ([1]; dose escalation, n = 50): 20 [10.0–33.7] % | ORR [95% CI] ([1]; dose escalation, n = 50): 4 [0.5–13.7] % | mOS [95% CI] ([1]; dose escalation, n = 50): 7.8 [6.1–20.1] months | mPFS [95% CI] ([1]; dose escalation, n = 50): 3.4 [1.7–3.7] months | patients with NENs with SD lasting ≥6 months / >6 months ([1]; dose escalation, grade ≥2 NENs): seven | treatment cycle in which the patient with CR was still ongoing ([1]; dose escalation, one patient with R/R MZL, as of April 2022): 58 cycle | patients with bronchial NENs with SD after nine or more cycles ([1]; dose expansion): three | Best overall response: CR ([1]; dose expansion, n=19): 0 (0.0) no. (%) | Best overall response: NE ([1]; dose expansion, n=19): 2 (11.0) no. (%) | Best overall response: PD ([1]; dose expansion, n=19): 7 (37.0) no. (%) | Best overall response: PR ([1]; dose expansion, n=19): 0 (0.0) no. (%) | CBR [95% CI] ([1]; dose expansion, n=19): 37 [16.3–61.6] % | ORR [95% CI] ([1]; dose expansion, n=19): 0 [0.0–17.6] % | mOS [95% CI] ([1]; dose expansion, n=19): 15.6 [7.0, NE] months | mPFS [95% CI] ([1]; dose expansion, n=19): 1.8 [1.1–5.4] months | treatment cycle in which the patient with SD was still ongoing ([1]; dose expansion, one patient with bronchial NENs, as of April 2022): 46 cycle | median PFS ([1]; patients with bronchial NENs): 4.6 months | accumulation with repeat dosing based on the AUC ([2]; dose expansion, 60 mg once per week): Negligible accumulation | time of peak CC-90011 concentration after treatment, approximate median ([2]; dose expansion, NEN, n = 16, 60 mg once per week): ~4 h | terminal half-life ([2]; in words): long terminal half‐life | downregulation in MMD gene expression in the peripheral blood [3]: ≥ 50% | patients in whom pro-GRP levels decreased [4]: 15 of 16 | patients with a pro-GRP decrease >30% [4]: 11 of 16 | ≥1 dose interruption due to AE [5]: 10 (63%) n (%) | dose-limiting toxicity [6]: Thrombocytopenia was the only dose‐limiting toxicity reported | maximum tolerated dose ([6]; once per week): 80 mg | nontolerated dose ([6]; once per week): 120 mg | recommended phase 2 dose (RP2D) ([6]; once per week): 60 mg | antiproliferative activity in vitro [7]: has antiproliferative activity in various solid tumor cell lines in vitro
